# Data published in ChEMBL document CHEMBL3525967, “In vitro glucuronidation of the antibacterial triclocarban and its oxidative metabolites” (Drug Metab Dispos, 2012).
# What was measured:
# [1] = Drug metabolism in cynomolgus monkey liver microsomes assessed as glucuronidation incubated for 5 mins prior to UDPGA addition measured after 5 to 30 mins by LC-UV analysis; format: ADME, Macaca fascicularis
# Outline: (§1)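 Microsomes or Sf-9 Supersomes (5 µg protein in 200 µL 100 mM potassium phosphate pH 7.4) pre-treated with alamethicin on ice 15 min; substrate 10 µM final (2% DMSO), MgCl2 and saccharolactone 10 mM each; 5 min preincubation at 37 °C, then UDPGA to start. Samples taken at 5, 10, 15, 30 min (or 2, 5, 10, 15 min) into ACN with internal standard; LC-UV-ESI-MS/MS.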
# [2] = molecular target: T1, UDP-glucuronosyltransferase 1A3 (Homo sapiens, UniProt P35503); experiment: Drug metabolism assessed as human UGT1A3-mediated glucuronidation expressed in baculovirus infected insect sf9 cells incubated for 5 mins prior to UDPGA addition measured after 5 to 30 mins by LC-UV analysis; format: ADME; outline: as §1
# T1 sequence (P35503 whole entry): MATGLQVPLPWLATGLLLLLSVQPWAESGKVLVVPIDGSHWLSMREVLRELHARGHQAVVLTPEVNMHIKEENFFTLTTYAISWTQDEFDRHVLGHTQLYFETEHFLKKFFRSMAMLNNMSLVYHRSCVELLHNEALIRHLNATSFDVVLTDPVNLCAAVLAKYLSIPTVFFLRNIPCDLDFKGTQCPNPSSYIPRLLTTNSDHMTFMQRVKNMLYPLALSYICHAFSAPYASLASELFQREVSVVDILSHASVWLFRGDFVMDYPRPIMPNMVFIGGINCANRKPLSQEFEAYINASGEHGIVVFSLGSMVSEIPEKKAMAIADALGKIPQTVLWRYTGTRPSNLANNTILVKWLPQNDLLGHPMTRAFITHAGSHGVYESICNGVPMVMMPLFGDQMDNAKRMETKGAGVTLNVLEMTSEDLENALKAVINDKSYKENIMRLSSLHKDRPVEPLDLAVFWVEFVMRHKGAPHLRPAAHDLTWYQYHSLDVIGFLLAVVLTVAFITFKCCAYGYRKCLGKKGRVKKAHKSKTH
# [3] = molecular target: T2, UDP-glucuronosyltransferase 1A6 (Homo sapiens, UniProt P19224); experiment: Drug metabolism assessed as human UGT1A6-mediated glucuronidation expressed in baculovirus infected insect sf9 cells incubated for 5 mins prior to UDPGA addition measured after 5 to 30 mins by LC-UV analysis; format: ADME; outline: as §1
# T2 sequence (P19224 whole entry): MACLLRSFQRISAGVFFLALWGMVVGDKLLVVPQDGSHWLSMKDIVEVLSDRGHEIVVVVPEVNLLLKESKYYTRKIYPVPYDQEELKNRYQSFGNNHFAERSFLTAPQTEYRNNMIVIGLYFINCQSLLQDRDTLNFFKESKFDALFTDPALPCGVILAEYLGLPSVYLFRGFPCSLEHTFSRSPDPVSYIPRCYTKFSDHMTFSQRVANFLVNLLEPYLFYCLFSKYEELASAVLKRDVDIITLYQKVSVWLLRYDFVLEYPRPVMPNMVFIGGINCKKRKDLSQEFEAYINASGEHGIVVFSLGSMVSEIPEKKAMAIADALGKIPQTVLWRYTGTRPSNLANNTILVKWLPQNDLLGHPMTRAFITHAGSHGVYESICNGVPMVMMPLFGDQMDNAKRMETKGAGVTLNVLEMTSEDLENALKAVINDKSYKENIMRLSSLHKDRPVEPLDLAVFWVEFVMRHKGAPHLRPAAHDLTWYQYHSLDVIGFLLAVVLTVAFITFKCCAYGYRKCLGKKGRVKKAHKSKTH
# [4] = molecular target: T3, UDP-glucuronosyltransferase 1A7 (Homo sapiens, UniProt Q9HAW7); experiment: Drug metabolism assessed as human UGT1A7-mediated glucuronidation expressed in baculovirus infected insect sf9 cells incubated for 5 mins prior to UDPGA addition measured after 5 to 30 mins by LC-UV analysis; format: ADME; outline: as §1
# T3 sequence (Q9HAW7 whole entry): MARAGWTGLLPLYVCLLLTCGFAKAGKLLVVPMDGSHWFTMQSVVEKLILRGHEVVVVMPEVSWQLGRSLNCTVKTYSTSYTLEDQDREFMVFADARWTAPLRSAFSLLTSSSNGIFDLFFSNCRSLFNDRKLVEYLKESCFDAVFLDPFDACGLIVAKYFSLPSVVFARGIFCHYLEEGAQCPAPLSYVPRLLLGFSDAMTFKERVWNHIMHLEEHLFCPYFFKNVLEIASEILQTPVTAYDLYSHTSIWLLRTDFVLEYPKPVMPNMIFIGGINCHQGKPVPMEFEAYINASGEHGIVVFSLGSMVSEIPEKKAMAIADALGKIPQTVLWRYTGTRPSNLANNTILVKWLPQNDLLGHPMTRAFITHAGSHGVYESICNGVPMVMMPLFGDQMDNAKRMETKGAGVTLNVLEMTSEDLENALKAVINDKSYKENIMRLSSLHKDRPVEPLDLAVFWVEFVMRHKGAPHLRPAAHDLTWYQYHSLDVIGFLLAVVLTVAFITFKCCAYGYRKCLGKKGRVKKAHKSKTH
# [5] = molecular target: T4, UDP-glucuronosyltransferase 2B4 (Homo sapiens, UniProt P06133); experiment: Drug metabolism assessed as human UGT2B4-mediated glucuronidation expressed in baculovirus infected insect sf9 cells incubated for 5 mins prior to UDPGA addition measured after 5 to 30 mins by LC-UV analysis; format: ADME; outline: as §1
# T4 sequence (P06133 whole entry): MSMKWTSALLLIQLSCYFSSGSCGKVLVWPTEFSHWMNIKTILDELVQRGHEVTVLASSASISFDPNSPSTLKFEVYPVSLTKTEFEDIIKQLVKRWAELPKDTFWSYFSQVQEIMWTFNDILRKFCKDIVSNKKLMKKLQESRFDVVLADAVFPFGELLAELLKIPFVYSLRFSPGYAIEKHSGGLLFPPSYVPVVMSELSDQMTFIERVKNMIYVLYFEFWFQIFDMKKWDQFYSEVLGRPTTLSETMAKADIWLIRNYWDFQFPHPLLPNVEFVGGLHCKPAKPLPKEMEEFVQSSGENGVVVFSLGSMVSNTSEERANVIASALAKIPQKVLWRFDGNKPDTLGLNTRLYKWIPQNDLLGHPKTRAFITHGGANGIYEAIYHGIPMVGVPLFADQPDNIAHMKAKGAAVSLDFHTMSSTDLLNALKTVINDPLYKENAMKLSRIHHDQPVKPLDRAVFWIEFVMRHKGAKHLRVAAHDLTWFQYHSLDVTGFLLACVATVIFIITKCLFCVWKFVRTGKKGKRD
Drug metabolism [1] [pmol/min/mg],Drug metabolism [2] [pmol/min/mg],Drug metabolism [3],Drug metabolism [4] [pmol/min/mg],Drug metabolism [5],Structure (SMILES)
22800,390,metabolite_not_detected,870,metabolite_not_detected,O=C(Nc1ccc(Cl)c(Cl)c1)Nc1ccc(Cl)cc1O
16300,410,metabolite_not_detected,1100,metabolite_not_detected,O=C(Nc1ccc(Cl)cc1)Nc1cc(Cl)c(Cl)cc1O
9500,540,metabolite_not_detected,1700,metabolite_not_detected,O=C(Nc1ccc(Cl)c(O)c1)Nc1ccc(Cl)c(Cl)c1
